Source: ChEMBL document CHEMBL4145567, “Natural Stilbenoids Have Anti-Inflammatory Properties in Vivo and Down-Regulate the Production of Inflammatory Mediators NO, IL6, and MCP1 Possibly in a PI3K/Akt-Dependent Manner” (J Nat Prod, 2018)
The source made the active and inactive calls. The calls are words filed in the database; no cut-off is given here.

Key:
J774 [1] = experiment: Inhibition of PI3K/Akt in mouse J774 cells assessed as reduction in LPS-induced Akt phosphorylation at Ser473 after 4 hrs by Western blot analysis; type: cell-based
Outline: (§1)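 J774 macrophages were exposed to LPS (10 ng/mL) for 4 h with increasing compound concentrations, then lysed on ice in Tris/EDTA/Triton buffer with protease and phosphatase inhibitors. Lysate protein (20 μg) was Western blotted with an antibody against Akt phospho-S473. Chemiluminescence was quantified; mean + SEM, n = 4.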

J774 [2] = experiment: Antiinflammatory activity in mouse J774 cells assessed as reduction in LPS-induced nitric oxide production after 24 hrs by Griess assay; type: functional, cell-based; conditions: for IC50: J774, 24 h
Outline: (§2)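 Confluent J774 macrophages (72 h growth, DMEM/10% FBS) were treated with LPS 10 ng/mL plus increasing compound concentrations for 24 h. NO production was followed as nitrite accumulated in the medium, measured by Griess test. The half-maximal inhibitory concentration was derived from the concentration series; n = 4.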

J774 [3] = experiment: Antiinflammatory activity in mouse J774 cells assessed as reduction in LPS-induced IL6 expression after 24 hrs by ELISA; type: functional, cell-based; conditions: for IC50: J774, 24 h
Outline: (§3)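 J774 macrophages were grown 72 h to confluence in DMEM with 10% heat-inactivated FBS. Cells were stimulated with LPS (10 ng/mL) with increasing compound concentrations for 24 h. IL6 or MCP1 in the collected medium was measured by ELISA. Concentration giving 50% inhibition was taken from the concentration series; mean + SEM, n = 4.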

J774 [4] = experiment: Antiinflammatory activity in mouse J774 cells assessed as reduction in LPS-induced MCP1 expression after 24 hrs by ELISA; type: functional, cell-based; conditions: for IC50: J774, 24 h; outline: as §3
Mus musculus [5] = experiment: Antiinflammatory activity in carrageenan induced C57BL/6 mouse model of inflammation assessed as reduction in paw edema at 30 mg/kg, ip pretreated for 1 to 2 hrs followed by carrageenan challenge measured after 3 to 6 hrs by plethysmometer; type: functional, organism-based
Outline: (§4)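 Mice got compound i.p. in 10% DMSO in PBS (pH 7.4) before carrageenan. Under i.p. medetomidine (0.5 mg/kg) plus ketamine (75 mg/kg), one hindpaw received 50 μL intradermal 1.5% w/v λ-carrageenan in saline, and the contralateral paw got saline. Paw volume was measured by plethysmometer before and 3 and 6 h after. Edema = carrageenan-paw minus saline-paw volume change; n = 6–7/group.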

Mus musculus [6] = experiment: Antiinflammatory activity in carrageenan induced C57BL/6 mouse model of inflammation assessed as reduction in IL6 expression in hind paw at 30 mg/kg, ip pretreated for 1 to 2 hrs followed by carrageenan challenge measured after 6 hrs by ELISA; type: functional, organism-based
Outline: (§5)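 Compound was given i.p. in 10% DMSO/PBS (pH 7.4) before intradermal 1.5% w/v λ-carrageenan (50 μL) into one hindpaw under anesthesia; the contralateral paw got saline. At 6 h, paw tissue was collected into 50 mM Tris pH 7.4, 150 mM NaCl with protease/phosphatase inhibitors, minced and centrifuged (10000g, 10 min). Supernatant cytokine was read by ELISA; n = 6–7/group.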

Mus musculus [7] = experiment: Antiinflammatory activity in carrageenan induced C57BL/6 mouse model of inflammation assessed as reduction in MCP1 expression in hind paw at 30 mg/kg, ip pretreated for 1 to 2 hrs followed by carrageenan challenge measured after 6 hrs by ELISA; type: functional, organism-based; outline: as §5
J774 [8] = experiment: Inhibition of PI3K/Akt in mouse J774 cells assessed as reduction in LPS-induced Akt phosphorylation at Ser473 at 30 uM after 4 hrs by Western blot analysis; type: cell-based; outline: as §1
J774 [9] = experiment: Inhibition of PI3K/Akt in mouse J774 cells assessed as reduction in LPS-induced Akt phosphorylation at Ser473 at 10 uM after 4 hrs by Western blot analysis; type: cell-based; outline: as §1
Mus musculus [10] = experiment: Antiinflammatory activity in carrageenan induced C57BL/6 mouse model of inflammation assessed as reduction in paw edema at 15 mg/kg, ip pretreated for 1 to 2 hrs followed by carrageenan challenge measured after 3 to 6 hrs by plethysmometer; type: functional, organism-based; outline: as §4
Mus musculus [11] = experiment: Antiinflammatory activity in carrageenan induced C57BL/6 mouse model of inflammation assessed as reduction in IL6 expression in hind paw at 15 mg/kg, ip pretreated for 1 to 2 hrs followed by carrageenan challenge measured after 6 hrs by ELISA; type: functional, organism-based; outline: as §5
Mus musculus [12] = experiment: Antiinflammatory activity in carrageenan induced C57BL/6 mouse model of inflammation assessed as reduction in MCP1 expression in hind paw at 15 mg/kg, ip pretreated for 1 to 2 hrs followed by carrageenan challenge measured after 6 hrs by ELISA; type: functional, organism-based; outline: as §5
J774 [13] = experiment: Antiinflammatory activity in mouse J774 cells assessed as reduction in LPS-induced nitric oxide production at 30 uM after 24 hrs by Griess assay; type: functional, cell-based; outline: as §2
J774 [14] = experiment: Antiinflammatory activity in mouse J774 cells assessed as reduction in LPS-induced IL6 expression at 30 uM after 24 hrs by ELISA; type: functional, cell-based; outline: as §3
J774 [15] = experiment: Antiinflammatory activity in mouse J774 cells assessed as reduction in LPS-induced MCP1 expression at 30 uM after 24 hrs by ELISA; type: functional, cell-based; outline: as §3
J774 [16] = experiment: Inhibition of PI3K/Akt in mouse J774 cells assessed as reduction in LPS-induced Akt phosphorylation at Ser473 at 100 uM after 4 hrs by Western blot analysis; type: cell-based; outline: as §1
Mus musculus [17] = experiment: Antiinflammatory activity in carrageenan induced C57BL/6 mouse model of inflammation assessed as reduction in paw edema at 2 mg/kg, ip pretreated for 1 to 2 hrs followed by carrageenan challenge measured after 3 to 6 hrs by plethysmometer; type: functional, organism-based; outline: as §4
Mus musculus [18] = experiment: Antiinflammatory activity in carrageenan induced C57BL/6 mouse model of inflammation assessed as reduction in IL6 expression in hind paw at 2 mg/kg, ip pretreated for 1 to 2 hrs followed by carrageenan challenge measured after 6 hrs by ELISA; type: functional, organism-based; outline: as §5
Mus musculus [19] = experiment: Antiinflammatory activity in carrageenan induced C57BL/6 mouse model of inflammation assessed as reduction in MCP1 expression in hind paw at 2 mg/kg, ip pretreated for 1 to 2 hrs followed by carrageenan challenge measured after 6 hrs by ELISA; type: functional, organism-based; outline: as §5

Oc1ccc(/C=C/c2cc(O)cc(O)c2)cc1 [RESVERATROL]
inhibition (J774 [1]): Dose-dependent effect | Activity (J774 [2]): Dose-dependent effect | IC50 (J774 [2]): 12.2 µM | Activity (J774 [3]): Dose-dependent effect | IC50 (J774 [3]): 6.8 µM | Activity (J774 [4]): Dose-dependent effect | IC50 (J774 [4]): 13.6 µM

COc1cc(/C=C/c2ccc(O)cc2)cc(OC)c1 [PTEROSTILBENE]
inhibition (J774 [1]): Dose-dependent effect | Activity (J774 [2]): Dose-dependent effect | IC50 (J774 [2]): 16.7 µM | Activity (J774 [3]): Dose-dependent effect | IC50 (J774 [3]): 8.7 µM | Activity (J774 [4]): Dose-dependent effect | IC50 (J774 [4]): 10.5 µM | Activity (Mus musculus [5]): Active | Activity (Mus musculus [6]): Active | Activity (Mus musculus [7]): Active

Oc1cc(/C=C/c2ccccc2)cc(OCc2ccccc2)c1
inhibition (J774 [8]): inactive

O=c1cc(N2CCOCC2)oc2c(-c3ccccc3)cccc12 [LY-294002]
inhibition (J774 [9]): Active | IC50 (J774 [2]): 8.9 µM | IC50 (J774 [3]): 5.1 µM | IC50 (J774 [4]): 3.7 µM | Activity (Mus musculus [10]): Active | Activity (Mus musculus [11]): Active | Activity (Mus musculus [12]): Active

CCOc1cc(O)cc(/C=C/c2ccccc2)c1
inhibition (J774 [8]): Active

CCCOc1cc(O)cc(/C=C/c2ccccc2)c1
inhibition (J774 [8]): inactive

COc1ccc(/C=C/c2cc(O)cc(O[C@@H]3O[C@H](CO)[C@@H](O)[C@H](O)[C@H]3O)c2)cc1O
Activity (J774 [13]): inactive | Activity (J774 [14]): inactive | Activity (J774 [15]): inactive | inhibition (J774 [16]): inactive

Oc1cc(O)cc(/C=C/c2ccccc2)c1 [PINOSYLVIN]
inhibition (J774 [1]): Dose-dependent effect | Activity (J774 [2]): Dose-dependent effect | IC50 (J774 [2]): 16.6 µM | Activity (J774 [3]): Dose-dependent effect | IC50 (J774 [3]): 32.1 µM | Activity (J774 [4]): Dose-dependent effect | IC50 (J774 [4]): 38.7 µM | Activity (Mus musculus [5]): Active | Activity (Mus musculus [6]): Active | Activity (Mus musculus [7]): Active

C=CCOc1cc(O)cc(/C=C/c2ccccc2)c1
inhibition (J774 [8]): Active

CC(C)(C)Oc1cc(O)cc(/C=C/c2ccccc2)c1
inhibition (J774 [8]): inactive

OC[C@H]1O[C@@H](Oc2cc(O)cc(/C=C/c3ccc(O)c(O)c3)c2)[C@H](O)[C@@H](O)[C@@H]1O
Activity (J774 [13]): inactive | Activity (J774 [14]): inactive | Activity (J774 [15]): inactive | inhibition (J774 [16]): inactive

COc1cc(O)cc(/C=C/c2ccccc2)c1 [PINOSYLVIN METHYL ETHER]
inhibition (J774 [1]): Dose-dependent effect | Activity (J774 [2]): Dose-dependent effect | IC50 (J774 [2]): 37 µM | Activity (J774 [3]): Dose-dependent effect | IC50 (J774 [3]): 30.2 µM | Activity (J774 [4]): Dose-dependent effect | IC50 (J774 [4]): 23.7 µM

Oc1cc(O)cc(/C=C/c2ccc(O)c(O)c2)c1 [PICEATANNOL]
inhibition (J774 [1]): Dose-dependent effect | Activity (J774 [2]): Dose-dependent effect | IC50 (J774 [2]): 2.6 µM | Activity (J774 [3]): Dose-dependent effect | IC50 (J774 [3]): 13 µM | Activity (J774 [4]): Dose-dependent effect | IC50 (J774 [4]): 4 µM | Activity (Mus musculus [5]): Active | Activity (Mus musculus [6]): Active | Activity (Mus musculus [7]): Active

COc1ccc(/C=C/c2cc(O)cc(O)c2)cc1O
inhibition (J774 [1]): Dose-dependent effect | Activity (J774 [2]): Dose-dependent effect | IC50 (J774 [2]): 103 µM | Activity (J774 [3]): Dose-dependent effect | IC50 (J774 [3]): 99.1 µM | Activity (J774 [4]): Dose-dependent effect | IC50 (J774 [4]): 19.4 µM

C[C@@H]1C[C@H]2[C@@H]3CCC4=CC(=O)C=C[C@]4(C)[C@@]3(F)[C@@H](O)C[C@]2(C)[C@@]1(O)C(=O)CO
Activity (Mus musculus [17]): Active | Activity (Mus musculus [18]): Active | Activity (Mus musculus [19]): Active
